Assay outcomes deposited in PubChem BioAssay by several laboratories.
This is a sample that favours compounds with a hit; in the whole collection about 1.6% have one here.
PG9 binder = PG9 antibody binding by small molecule; TR-FRET gp120-PG9 antibody binding; inhibition, % at 6.7 µM; 0.43% of 360,000 active; AID 624416; in the data active = inhibition above about 8.5%
Rev-erbA mod = modulators of human Rev-erb alpha DNA binding. activity, % at 10 µM. P20393. 0.79% of 370,000 active. Rev-erbα–FITC-DNA binding, fluorescence polarization, 90 min. AID 1259318;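 active = activity above about 14%, limit read from the data; passing the limit was not always enough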;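 note: 0% = DMSO wells with 35 nM protein and 100% = DMSO wells with 750 nM protein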
Target sequence (P20393 whole entry, looked up): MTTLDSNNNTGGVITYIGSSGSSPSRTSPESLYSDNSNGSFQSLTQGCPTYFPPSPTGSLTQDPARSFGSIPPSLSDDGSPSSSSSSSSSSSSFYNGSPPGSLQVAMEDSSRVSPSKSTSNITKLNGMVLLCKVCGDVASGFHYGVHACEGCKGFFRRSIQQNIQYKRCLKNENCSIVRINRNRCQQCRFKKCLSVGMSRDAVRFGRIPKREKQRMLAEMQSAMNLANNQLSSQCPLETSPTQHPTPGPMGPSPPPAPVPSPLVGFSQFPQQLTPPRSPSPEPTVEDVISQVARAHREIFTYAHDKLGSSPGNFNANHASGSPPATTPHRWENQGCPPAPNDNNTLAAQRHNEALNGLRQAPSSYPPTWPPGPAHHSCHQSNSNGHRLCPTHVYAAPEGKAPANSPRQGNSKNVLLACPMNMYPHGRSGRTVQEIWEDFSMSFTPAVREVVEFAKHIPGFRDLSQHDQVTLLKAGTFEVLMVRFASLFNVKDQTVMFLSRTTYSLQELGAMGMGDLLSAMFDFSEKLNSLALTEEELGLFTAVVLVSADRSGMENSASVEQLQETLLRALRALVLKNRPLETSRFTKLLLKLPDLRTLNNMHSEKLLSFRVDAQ
NR2E3 ag-1 = NR2E3 (human) agonism; GST-NR2E3/biotin-RetCOR TR-FRET, 1536-well; inhibition of corepressor binding, % at 4.78 µM; 0.12% of 320,000 active; AID 2300;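 active = percent inhibition above the cutoff of mean plus 3 SD of all tested compounds, set per screening campaign, cut at about 20% in these data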;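 note: 0% = DMSO wells and 100% = biotin wells as full block of FRET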
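system = GST-tagged NR2E3 plus biotinylated RetCOR corepressor | input = 1.35 nM GST-NR2E3 | also added = 7 nM biotin-RetCOR | schedule = 5 h incubation at 4 °C | measured by = TR-FRET with europium anti-GST and streptavidin-D2, 340 nm excitation | read-out = percent loss of FRET ratio relative to control wells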
NR2E3 ag-2 = human photoreceptor-specific nuclear receptor agonism; Q9Y5X4; CHO-S Gal4-NCOR/VP16-NR2E3 two-hybrid, luciferase; inhibition of corepressor binding, % at 3.98 µM; 0.35% of 360,000 active; AID 602229;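 active = inhibition above the mean of all tested compounds plus 3 SD, cut at about 70% in these data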;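 note: 0% = DMSO with NR2E3 transfected cells and 100% = cells lacking NR2E3 construct; higher means lower luciferase signal from less NR2E3 corepressor binding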
PKA-R2B activ = activators of human PKA-R2B complex. activation, % at 11.4 µM. PKA-R2B holoenzyme dissociation, Cy5-IP20 fluorescence polarization; R2B truncated from residue 108, S112A mutant; 0% DMSO only, 100% 113 µM cGMP. P22694+P31323. 0.079% of 340,000 active. AID 504700;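 active = activation above a cutoff set at the mean over all compounds plus 3 SD, cut at about 18% in these data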;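 note: higher means more holoenzyme dissociation and a rise in polarization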
PKA-R1A act = activates the PKA-R1A holoenzyme complex | P00514+P68181 | PKA-R1A dissociation, Cy5-IP20 fluorescence polarization; scaled: DMSO 0%, 113 µM cGMP 100% | activation, % at 11.4 µM | 0.083% of 340,000 active | AID 504707;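 active = percent activation above the mean of all tested compounds plus 3 SD, cut at about 19% in these data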;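 note: higher means more PKAc released from R1A so a rise in polarization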
NR2E3 ag confirm = confirmation of human NR2E3 agonists | shares compounds with NR2E3 ag-2 | CHO-S mammalian two-hybrid NR2E3-NCOR, luciferase luminescence | inhibition, % at 3.98 µM | 51% of 2,300 active | AID 624378;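 active = average inhibition above a cutoff equal to the mean inhibition of all tested compounds plus one SD, cut at about 70% in these data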;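 note: 0% = DMSO in NR2E3 cells and 100% = DMSO in cells lacking NR2E3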
VP16 counter = counter-screen for NR2E3 agonists: GAL4-VP16 reporter inhibitors | shares compounds with NR2E3 ag-2 | CHO-S GAL4-VP16 luciferase reporter, luminescence | inhibition, % at 3.98 µM | 29% of 2,300 active | AID 624379;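 active = mean inhibition above a cutoff equal to the average over all tested compounds plus one standard deviation, cut at about 70% in these data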;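 note: luciferase from a UAS reporter driven by GAL4-VP16 transactivation; 0% = DMSO with VP16-transfected cells and 100% = DMSO with cells lacking VP16; higher means less reporter light so more repression of VP16 activity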
Numbers without * were called inactive; . = no result given.

SMILES | PG9 binder | Rev-erbA mod | NR2E3 ag-1 | NR2E3 ag-2 | PKA-R2B activ | PKA-R1A act | NR2E3 ag confirm | VP16 counter
CC(C)(C)C(=O)Nc1ccc(NC(=O)c2ccco2)nc1 | -0.9 | -1.4 | 1.6 | 88.0* | -10.6 | -3.6 | 64.9 | 39.6
CCN(CC)C(=O)CSc1nc(-c2ccccc2)ccc1C#N | -0.6 | 1.2 | 0.8 | 14.6 | 6.2 | -3.3 | . | .
Cn1cc([N+](=O)[O-])c(C(=O)Nc2nc(-c3ccc(Cl)cc3)cs2)n1 | -0.7 | 0.6 | 2.2 | 70.9* | -0.8 | -6.5 | 47.0 | 0.5
COc1ccccc1NC(=S)OC1CCC12CCC(c1ccccc1)CC2 (configuration not stated) | . | 4.1 | . | . | . | . | . | .
Cc1ccc(CNC(=O)CCn2nc(-c3ccc(Cl)cc3)ccc2=O)cc1 | 2.1 | -5.4 | 1.5 | -4.8 | -6.7 | 3.8 | . | .
O=[N+]([O-])c1nn(-c2ccc3c(c2)OCCO3)n(O)c1=Nc1ccccc1 | -1.4 | 5.2 | 1.9 | 95.0* | 0.6 | 5.0 | 82.6* | 77.0*
COC(=O)[C@]12C[C@H](CC(=O)NCCC(C)C)C(=O)N(CCC3=CCCCC3)C1=C[C@H](C(C)C)O[C@@H]2C1CC1 | . | -0.4 | . | . | . | . | . | .
Cc1ccn2c(Nc3ccccc3C)c(-c3ccccn3)nc2c1 | 0.8 | -0.6 | 1.2 | 97.1* | -0.6 | -4.1 | 44.4 | 8.2
COc1ccc(OCCCC(=O)Nc2nc(C)c(C(C)=O)s2)cc1 | -2.7 | -0.9 | -0.6 | -1.1 | -7.8 | -16.4 | . | .
COc1ccc2c(c1)[nH]c1c(N3CCN(Cc4ccc5c(c4)OCO5)CC3)ncnc12 | 1.6 | -0.3 | 1.9 | 92.3* | -1.2 | -5.9 | 96.8* | 85.7*
COC(=O)[C@]12C[C@H](CC(=O)NCCCCc3ccccc3)C(=O)N(CCC3=CCCCC3)C1=C[C@H](COCc1ccccc1)O[C@@H]2C | -0.6 | -5.6 | . | . | . | . | . | .
O=C(Nc1ccc(Cc2ccncc2)cc1)c1ccc(S(=O)(=O)N2CCOCC2)cc1 | 0.3 | -4.7 | -0.9 | 53.0 | 10.3 | 4.2 | 58.0 | 56.6
O=[N+]([O-])c1cc(S(=O)(=O)Nc2cccc(C(F)(F)F)c2)ccc1-n1nnc2ccccc21 | -0.9 | 11.4 | 7.7 | 95.5* | 1.9 | -16.4 | 98.0* | 87.2*
O=C(NC(=C(Cl)Cl)S(=O)(=O)c1ccc(Cl)cc1)c1ccccc1 | 1.5 | 0.4 | -0.6 | 64.5 | 0.8 | -13.2 | 32.5 | 19.5
Cc1ccccc1Nc1c(-c2ccccn2)nc2ccccn12 | -1.6 | 1.6 | -2.0 | 76.2* | -8.0 | -12.1 | 34.9 | 1.6
Cc1nc(=S)c2ccccc2[nH]1 | -1.0 | -2.2 | 3.2 | 12.9 | 0.1 | -9.6 | . | .
Cc1ccc(OCC(=O)NNC(=O)C2CCN(c3ncnc4sc(C)c(C)c34)CC2)cc1 | -1.0 | -2.5 | -0.2 | -26.9 | -7.6 | -5.1 | . | .
Cc1ccc2c(c1)[nH]c1c(N3CCN(Cc4ccccc4)CC3)ncnc12 | 0.7 | 0.7 | -0.6 | 58.8 | 1.9 | -3.3 | 86.4* | 73.9*
COC(=O)C[C@@H]1CC[C@@H]2[C@H](COc3ccc(NC(=O)c4ccc(F)c(F)c4)cc3C(=O)N2C)O1 | . | 3.1 | . | . | . | . | . | .
Cc1cc2ccccc2n1CCNC(=O)C1CCCC1 | -0.9 | 5.5 | 2.4 | -13.3 | 2.2 | 1.8 | . | .
CC[C@@H](CCCCCCCn1ccc2ccccc21)CCC(=O)N(c1ccccc1)c1ccccc1 | . | -2.2 | . | . | . | . | . | .
CCCCCCC(=O)n1ccc2ccc(-c3ccc4ccn(Cc5ccc(OC)cc5)c4c3)cc21 | . | -2.2 | . | . | . | . | . | .
O=S(=O)(NCc1cccs1)c1ccc(Br)cc1 | -2.2 | -11.3 | 3.9 | -31.2 | 6.2 | -9.4 | . | .
CCOc1c(Br)cc(CNc2ccc3c(c2)OCCO3)cc1OC | -0.9 | -1.9 | 1.6 | 65.6 | -0.4 | -8.4 | 17.6 | -4.5
Cc1nc(SCC(=O)Nc2nc3ccccc3s2)c(C#N)c(C)c1C | -1.8 | 1.0 | -0.5 | 92.8* | -7.6 | -0.9 | 84.5* | 81.1*
SMILES | PG9 binder | Rev-erbA mod | NR2E3 ag-1 | NR2E3 ag-2 | PKA-R2B activ | PKA-R1A act | NR2E3 ag confirm | VP16 counter
CC(=O)NC(=C(Cl)Cl)S(=O)(=O)c1ccccc1 | 0.9 | -1.6 | -4.7 | 50.7 | -9.5 | -11.1 | 6.3 | -7.0
Oc1ccccc1/C=N/NC(=S)NC1CC2CCC1C2 (configuration not stated) | -2.3 | -1.1 | 3.1 | 47.8 | -9.0 | -1.9 | -163.9 | -101.0
Cc1cccc(OC(=O)NCCOC(=O)N(O)c2ccc(Cl)cc2)c1 | -0.6 | 0.8 | 2.8 | 80.8* | 4.6 | -5.9 | 83.3* | 70.7*
O=C(CCc1ccccc1-c1ccccc1CCNC(=O)c1ccccc1)NCc1ccccc1 | . | 9.5 | . | . | . | . | . | .
CS(=O)(=O)c1ccc(-n2nnc3ccccc32)c([N+](=O)[O-])c1 | 0.1 | -5.5 | -0.4 | -29.1 | 8.6 | -12.7 | . | .
Cc1ccc(-c2cc(C(=O)N3CCCC3)c3ccccc3n2)s1 | -2.8 | 4.2 | 3.2 | -12.2 | -6.0 | -7.1 | . | .
COc1cc(NC(=O)c2ccc(-c3cn[nH]c3)c3ccoc23)cc(OC)c1OC | -0.4 | -2.6 | . | -37.3 | . | . | . | .
O=C(O)Cc1cn(-c2ccccc2)nc1-c1ccccc1 | -1.6 | -1.1 | -2.0 | 1.4 | -10.3 | -1.9 | . | .
